Screening results as filed in PubChem.
An excerpt weighted towards active compounds, which were near 6.4% of everything screened.
Jurkat viability: cytotoxicity toward Jurkat T cells, primary screen, cytotoxicity control, cell-based, Jurkat E6.1, 60K MLSMR library; inhibition, % at 4 µM; AID 463, 2006; Jurkat E6.1 viability, ATP luminescence, 48 h; actives 1.2% (n = 56,000);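 active = inhibition above the mean inhibition of all tested compounds plus 3 SD, cut at about 28% in these data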
H69AR growth 86K: proliferation blockers of H69AR lung cancer cells, primary screen, cell-based, human, 86K library; H69AR lung tumor viability, ATP luminescence, 72 h; hits give low values; actives 6% (n = 85,000); viability, % at 10 µM; AID 598, 2007;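 active = viability at or below 40%; inactive = viability above 40%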;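 also: multidrug resistant small cell line overexpressing MRP-1 efflux transporter; 100% = mean luminescence of untreated control wells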
Ecoli tolC: growth inhibitors of E. coli tolC mutant, primary screen, strain BW25113 ΔtolC::kan, 384-well. OD615. actives 2.2% (n = 65,000). AID 573, 2007. growth inhibition, % at 10 µM (by protocol);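 active = growth inhibition at or above a cutoff equal to the mean over every tested compound plus 3 SD, cut at about 60% in these data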;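 also: growth measured after 20 h incubation at 37 °C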
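Doses: one dose of 10 µM final / Material: E. coli BW25113 ΔtolC::kan, tolC deletion mutant strain / Buffer or medium: LB with kanamycin 50 µg/mL / Evaluation: percent growth inhibition / Detection: optical density read at 615 nm / Incubation: 37 °C, 20 h exposure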
Ecoli WT expand: growth inhibitors of wild-type E. coli, primary screen, strain BW25113, expanded library, OD600; OD600 absorbance; growth inhibition, % at 100 µM; actives 0.15% (n = 98,000); AID 710, 2007;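 active = growth inhibition above about 50% at one test dose, limit read from the data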;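 also: growth measured after 20 h incubation at 37 °C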
Lung fibro prol: antiproliferative effect on LL 47 fibroblasts – human, LL 47 cells, CellTiter-Glo luminescence, primary screen. LL 47 human lung fibroblast viability, ATP luminescence; hits give low values. viability, % at 10 µM. actives 1.1% (n = 85,000). AID 719, 2007;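 active = viability at or below 50% in the single dose screen; inactive = viability above 50%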;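 also: compound exposure lasted 72 h before the ATP readout; 100% = median luminescence of untreated cell-only wells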
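Signal: luminescent ATP detection, CellTiter-Glo; assay system: LL 47 human lung fibroblasts; input: 1,150 cells/well; incubation: overnight cell rest, 72 h compound treatment at 37 °C; measure: % viability versus median cells-only luminescence; medium: IMEM growth medium with 15% fetal bovine serum; dosing: compound addition at 0.1% DMSO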
HUVEC inhibit: inhibitors of HUVEC proliferation, primary screen, cell-based, 384-well | actives 1.1% (n = 86,000) | viability, % at 10 µM (by protocol) | CellTiter-Glo luminescence, 72 h; hits give low values;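 active = viability at or below 30%; inactive = viability above 30%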;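 also: 100% = median luminescence of DMSO-only cell control wells on each plate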
The depositor's hits bear a star; / = no result given.

SMILES	Jurkat viability	H69AR growth 86K	Ecoli tolC	Ecoli WT expand	Lung fibro prol	HUVEC inhibit
O=S(=O)(Nc1nc2ccccc2nc1NCc1ccco1)c1cccs1	-3.1	79.9	81.5*	4.0	97.0	104.5
N#C/C(=C\Nc1ccc2c(c1)OCCO2)c1nc2ccccc2[nH]1	6.9	19.3*	25.7	0.0	103.5	73.7
CN1CCN(/C=N/c2c(C#N)cnn2C)CC1	-3.3	84.8	-13.9	3.0	91.1	81.0
COCCn1c(-c2ccc(-c3ccccc3Cl)o2)nc2c1c(=O)[nH]c(=O)n2CC(C)C	-0.9	17.8*	-14.9	-13.0	60.2	37.4
Cc1ccnc(NC(=O)COc2ccc3oc4c(c3c2)CCCC4)c1	-1.1	/	-1.6	/	/	/
CCOC(=O)c1c(N2C(=O)Nc3cc(Cl)c(Cl)cc3N2O)sc2c1CCCCC2	/	/	/	-5.0	/	/
Cc1ccc(N2C(N)=C(C#N)C(c3cccnc3)C3=C2CCCC3=O)cc1 (stereo not drawn)	8.4	29.6*	-7.5	-9.0	93.3	89.6
COC(=O)c1cc(OC)c(OC)cc1NC(=O)Cn1nnc(-c2ccccc2Cl)n1	2.3	34.8*	-0.7	-1.0	93.3	57.9
Cc1ccc(-c2noc(CN3CCCCC3)n2)cc1	/	102.1	/	11.0	100.2	104.2
CCc1ccc(-c2nc(CN3CCC(C(=O)N4CCN(c5ccccc5)CC4)CC3)c(C)o2)cc1	15.3	1.2*	26.4	15.0	73.7	3.5*
c1ccc(-c2ccc(-c3cn4c(n3)CCC4)cc2)cc1	/	94.5	/	-2.0	94.7	79.8
COC(=O)CC/C(O)=C1/C(=N)CC(C)(C)CC1=O	/	98.1	/	1.0	99.8	94.1
CCOc1ccc2cc(/C=C/C(=O)c3ccco3)c(Cl)nc2c1	/	2.4*	/	-17.0	97.4	76.5
CCOc1ccc(OCC)c(S(=O)(=O)N2CCC(C)CC2)c1	/	83.7	/	2.0	102.7	98.4
Cc1cccc(OCC(=O)Nc2cc(C)on2)c1	/	98.2	/	/	103.4	109.0
COc1ccc(Cn2c(=O)oc3ccc(C)cc32)cc1OC	39.6*	78.4	15.7	7.0	100.4	90.8
FC(F)(F)c1cc(-c2ccco2)nc(NCCc2ccccc2)n1	/	24.0*	/	-4.0	89.0	87.5
Cc1cc(C)n(S(=O)(=O)/C=C/c2ccccc2)n1	/	1.1*	9.2	0.0	26.2*	76.2
CC(=O)NC(Cc1c[nH]c2ccccc12)C(=O)OCC(=O)Nc1ccc2c(c1)OCO2 (stereo not drawn)	-7.6	12.6*	3.2	6.0	93.3	82.8
COC(=O)c1ccc(CSc2nc3ccccc3[nH]2)o1	/	91.9	/	14.0	108.5	97.3
Cc1nc(NC(C)c2ccccc2)c2oc3ccccc3c2n1 (stereo not drawn)	29.7*	81.2	15.9	5.0	98.6	81.6
CCc1c(C)sc2nc(C(C)C)nc(SCC(=O)N3CCc4ccccc4C3)c12	/	/	/	-21.0	/	/
CCN1C(=O)C2C(C1=O)N1C(c3cccs3)C3C(=O)N(CC)C(=O)C3N1C2c1cccs1 (stereo not drawn)	/	/	/	-8.0	/	/
COc1ccc(N(CC(=O)Nc2nc3ccc(C)cc3s2)S(=O)(=O)c2c(C)nn(C)c2C)cc1	-6.0	15.0*	59.7	-5.0	86.3	73.2
COc1cc([C@@H]2[C@H]3CNCC=C3C(C#N)=C(N)C2(C#N)C#N)ccc1OC(C)C	/	63.2	10.4	-1.0	110.0	87.5
SMILES	Jurkat viability	H69AR growth 86K	Ecoli tolC	Ecoli WT expand	Lung fibro prol	HUVEC inhibit
O=S(=O)(Nc1ccc(F)cc1)c1ccc(NC(=S)Nc2ccccc2)cc1	/	/	/	8.0	/	/
O=C(CN1CCC(NC(=O)Nc2ccccc2-c2ccccc2)CC1)NCc1ccco1	4.2	89.4	4.3	7.0	100.1	92.1
CSC1=NCCN1C(=O)Cc1cccs1	5.4	95.4	-10.6	-10.0	102.6	100.2
Cc1ccnc(SCC(=O)Nc2sc3c(c2C#N)CCCC3)n1	90.2*	89.7	41.3	-4.0	89.3	66.4
CCOC(=O)Cc1csc(NC(=O)c2csc3c2CCCC3)n1	-3.9	83.2	64.0*	-36.0	107.4	103.2
CCOC(=O)c1ccc(Cl)c(NC(=O)c2ccc(-c3ccccc3)cc2)c1	/	/	/	-13.0	/	/
CCn1c(=NC(=O)CSC(C)=O)sc2cc(F)ccc21	/	27.6*	-2.5	1.0	97.4	52.6
Cc1cc(NC(=O)c2cnn3c(C(F)(F)F)cc(-c4ccccc4)nc23)no1	-1.5	37.9*	29.0	-8.0	94.4	89.2
CC1(C)CC(=O)C(C=Nc2ccc(O)cc2)=C(O)C1	5.6	54.0	-21.2	4.0	87.5	93.8
CCOc1ccc2nc(N3CCC(C(=O)N4CCN(C(=O)c5ccco5)CC4)CC3)sc2c1	13.3	56.9	17.7	-2.0	100.2	113.7
O=C(COC(=O)C1=Cc2ccccc2OC1)NC1CCCC1	/	/	/	0.0	/	/
Cc1ccc2nsnc2c1S(=O)(=O)N1CCOCC1	/	110.1	/	7.0	97.7	100.1
O=C(O)c1ccc(NC(CSCc2cccc(F)c2)C(=O)O)c([N+](=O)[O-])c1 (stereo not drawn)	/	110.2	/	-5.0	97.3	88.4
O=C(NCCc1ccccc1)C1CC(c2ccccc2O)=NO1 (stereo not drawn)	-3.6	96.5	-1.9	7.0	95.4	99.6
Cc1cc(C)cc(OCC(=O)N2N=C(C(F)(F)F)CC2(O)C(C)(C)C)c1 (stereo not drawn)	/	33.5*	/	/	97.8	91.3
COc1ccc(OC)c(C2/C(=C(\O)c3c(C)nc4ccccn34)C(=O)C(=O)N2CCCN(C)C)c1 (stereo not drawn)	2.0	95.9	-9.4	/	103.1	95.5
Cc1onc(-c2ccccc2)c1C(=O)N1CCCc2ccccc21	0.8	112.4	9.6	7.0	88.4	94.8
Cn1c(C(=O)N2CCN(c3cccc(C(F)(F)F)c3)CC2)cc2sccc21	-5.0	/	70.9*	-29.0	/	/
CCOC(=O)N/N=C(/C)c1ccc([N+](=O)[O-])o1	/	68.0	/	51.0*	98.9	98.2
CC(C)COc1cccc(C(=O)Nc2ccc(S(=O)(=O)N3CCOCC3)cc2)c1	8.6	21.7*	5.9	-14.0	88.2	41.0
Cc1ccc(-c2noc(CN3CCN(c4ccccc4F)CC3)n2)cc1	2.0	93.0	84.4*	4.0	93.5	107.9
CC1(C)CC(=O)C2=C(C1)N(c1ccccc1)C(N)=C(C#N)C2c1cccnc1 (stereo not drawn)	1.9	35.5*	-8.2	-3.0	86.2	92.6
Cc1nnc(SCCn2c(N3CCC(Cc4ccccc4)CC3)nc3c2c(=O)[nH]c(=O)n3C)s1	/	/	5.1	/	/	/
CCc1ccc(/C=N/NC(=O)c2cc(C3CC3)nc3ccc(Br)cc23)s1	/	/	/	-7.0	/	/
COc1ccccc1C(=O)N/C(N)=N/c1nc2ccccc2o1	/	14.8*	/	-5.0	102.1	59.3
Cc1sc(NC(=O)c2ccco2)c(CN2CCN(c3ccccn3)CC2)c1C	9.3	71.7	62.6*	-6.0	86.5	92.7
Cc1sc2nc(CN(Cc3cccs3)C(=O)NC3CCCCC3)[nH]c(=O)c2c1C	-3.6	/	89.3*	-15.0	/	/
